Data published in ChEMBL document CHEMBL1123352, “Anticonvulsant activity of 2- and 3-aminobenzanilides” (J Med Chem, 1986).
Where “and” joins values, the source holds several entries; their conditions need not be identical. Equal entries are not always repeated. Calls of active or inactive are those of the source. No cut-off for these calls is given here.

Tests used:
[1] = test system: Mus musculus; assay: Anticonvulsant activity against maximal electroshock (MES) induced seizures in mice 30 minutes after ip administration of 30 mg/kg; A=Active; assay type: functional, organism-based; set-up: dose 30 mg/kg
Method in brief: (§1)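 Male Carworth Farms No. 1 mice were dosed ip with compound in 30% polyethylene glycol 400, at 30, 100 and 300 mg/kg and sometimes 600 mg/kg, and tested 30 min and 4 h later. A drop of 0.9% saline went in the eye, then 60-cycle AC at 50 mA was given for 0.2 s via corneal electrodes. Protection meant abolition of hind limb tonic extension.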

[2] = test system: Mus musculus; assay: Anticonvulsant activity against maximal electroshock (MES) induced seizures in mice 4 hours after ip administration of 100 mg/kg; A=Active; assay type: functional, organism-based; set-up: dose 100 mg/kg; method in brief: as §1
[3] = test system: Mus musculus; assay: Anticonvulsant activity against subcutaneous pentylenetetrazole induced convulsions in mice 30 min after ip administration of 600 mg/kg.; assay type: functional, organism-based; set-up: dose 600 mg/kg
Method in brief: (§2)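 Male Carworth Farms No. 1 mice were dosed ip with compound in 30% PEG 400, at 30–600 mg/kg, and read at 30 min and 4 h. Pentylenetetrazole was given at 85 mg/kg as a 0.5% solution sc in the posterior midline. Protection meant no single episode of clonic spasms lasting at least 5 s over a 30-min observation.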

[4] = test system: Mus musculus; assay: Anticonvulsant activity against subcutaneous pentylenetetrazole induced convulsions in mice 4 hr after ip administration of 600 mg/kg.; assay type: functional, organism-based; set-up: dose 600 mg/kg; method in brief: as §2
[5] = species: Mus musculus; assay: Anticonvulsant activity against maximal electroshock (MES)-induced seizures in mice; assay type: functional; method in brief: as §1
[6] = (§3) Compound for toxicity by rotarod assay method in mice after administration; assay type: organism-based; details: mouse, in vivo
Method in brief: (§4)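 Neurologic deficit was tested in male Carworth Farms No. 1 mice 30 min and 4 h after ip dosing in 30% PEG 400, at 30–600 mg/kg. Each mouse was placed on a 1-in.-diameter knurled plastic rod turning at 6 rpm. Toxicity meant failing to stay on the rod for 1 min.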

[7] = test system: Mus musculus; assay: Compound was tested for toxicity by rotarod assay method in mice 30 min after ip administration of 600 mg/kg; A=Active; assay type: organism-based; set-up: dose 600 mg/kg, route intraperitoneal; details: in vivo, 0.5 h
[8] = test system: Mus musculus; assay: Compound was tested for toxicity by rotarod assay method in mice 4 hours after ip administration of 600 mg/kg; A=Active; assay type: organism-based; set-up: dose 600 mg/kg, route intraperitoneal; details: in vivo
[9] = Protective index measured as the ratio between TD50 and ED50; assay type: ADME
[10] = test system: Mus musculus; assay: Anticonvulsant activity against maximal electroshock (MES) induced seizures in mice 30 minutes after ip administration of 100 mg/kg; A=Active; assay type: functional, organism-based; set-up: dose 100 mg/kg; method in brief: as §1
[11] = test system: Mus musculus; assay: Anticonvulsant activity against maximal electroshock (MES) induced seizures in mice 4 hours after ip administration of 600 mg/kg; A=Active; assay type: functional, organism-based; set-up: dose 600 mg/kg; method in brief: as §1
[12] = test system: Mus musculus; assay: Anticonvulsant activity against sc pentylenetetrazole-induced convulsions in mice 30 minutes after ip administration of 300 mg/kg; A=Active; assay type: functional, organism-based; set-up: dose 300 mg/kg; method in brief: as §2
[13] = test system: Mus musculus; assay: Anticonvulsant activity against sc pentylenetetrazole-induced convulsions in mice 4 hr after ip administration of 600 mg/kg; A=Active; assay type: functional, organism-based; set-up: dose 600 mg/kg; method in brief: as §2
[14] = test system: Mus musculus; assay: Compound was tested for toxicity by rotarod assay method in mice 30 min after ip administration of 300 mg/kg; A=Active; assay type: organism-based; set-up: dose 300 mg/kg, route intraperitoneal; details: in vivo, 0.5 h
[15] = test system: Mus musculus; assay: Anticonvulsant activity against maximal electroshock (MES) induced seizures in mice 30 minutes after ip administration of 600 mg/kg; A=Active; assay type: functional, organism-based; set-up: dose 600 mg/kg; method in brief: as §1
[16] = test system: Mus musculus; assay: Anticonvulsant activity against maximal electroshock (MES) induced seizures in mice 4 hours after ip administration of 600 mg/kg.; assay type: functional, organism-based; set-up: dose 600 mg/kg; method in brief: as §1
[17] = test system: Mus musculus; assay: Compound was tested for toxicity by rotarod assay method in mice after intraperitoneal administration after 30 minutes; assay type: functional, organism-based; method in brief: as §4
[18] = test system: Mus musculus; assay: Compound was tested for toxicity by rotarod assay method in mice after intraperitoneal administration after 4 hours; assay type: functional, organism-based; method in brief: as §4
[19] = test system: Mus musculus; assay: Anticonvulsant activity against maximal electroshock (MES)-induced seizures in mice 4 hours after ip administration of 300 mg/kg; A=Active; assay type: functional, organism-based; set-up: dose 300 mg/kg; method in brief: as §1
[20] = test system: Mus musculus; assay: Compound was tested for toxicity by rotarod assay method in mice after intraperitoneal administration after 4 hours at 600 mg/kg; no activity; assay type: organism-based; set-up: dose 600 mg/kg, route intraperitoneal; details: in vivo, ip
[21] = test system: Mus musculus; assay: Compound was tested for toxicity by rotarod assay method in mice 30 min after ip administration of 600 mg/kg; no activity; assay type: organism-based; set-up: dose 600 mg/kg, route intraperitoneal; details: in vivo, 0.5 h
[22] = test system: Mus musculus; assay: Anticonvulsant activity against maximal electroshock (MES) induced seizures in mice 30 minutes after ip administration of 300 mg/kg; A=Active; assay type: functional, organism-based; set-up: dose 300 mg/kg; method in brief: as §1
[23] = test system: Mus musculus; assay: Anticonvulsant activity against maximal electroshock (MES) induced seizures in mice 4 hours after ip administration of 300 mg/kg; A=Active; assay type: functional, organism-based; set-up: dose 300 mg/kg; method in brief: as §1
[24] = test system: Mus musculus; assay: Anticonvulsant activity against maximal electroshock (MES) induced seizures in mice 30 minutes after ip administration of 600 mg/kg; NA=No activity; assay type: functional, organism-based; set-up: dose 600 mg/kg; method in brief: as §1
[25] = test system: Mus musculus; assay: Anticonvulsant activity against subcutaneous pentylenetetrazole induced convulsions in mice 4 hours after ip administration of 600 mg/kg; No=No activity; assay type: functional, organism-based; set-up: dose 600 mg/kg; method in brief: as §2
[26] = test system: Mus musculus; assay: Compound was tested for toxicity by rotarod assay method in mice 30 min after ip administration at 600 mg/kg; no activity; assay type: organism-based; set-up: dose 600 mg/kg, route intraperitoneal; details: in vivo, 0.5 h
[27] = test system: Mus musculus; assay: Compound was tested for toxicity by rotarod assay method in mice 4 hours after ip administration at 600 mg/kg; no activity; assay type: organism-based; set-up: dose 600 mg/kg, route intraperitoneal; details: in vivo
[28] = test system: Mus musculus; assay: Anticonvulsant activity against sc pentylenetetrazole induced convulsions in mice 30 minutes after ip administration of 600 mg/kg; A=Active; assay type: functional, organism-based; set-up: dose 600 mg/kg; method in brief: as §2
[29] = test system: Mus musculus; assay: Anticonvulsant activity against subcutaneous pentylenetetrazole induced convulsions in mice after intraperitoneal administration after 4 hr at 600 mg/kg; NA=No activity; assay type: functional, organism-based; set-up: dose 600 mg/kg; method in brief: as §2
[30] = test system: Mus musculus; assay: Compound was tested for toxicity by rotarod assay method in mice 30 min after ip administration of 300 mg/kg; Active; assay type: organism-based; set-up: dose 300 mg/kg, route intraperitoneal; details: in vivo, 0.5 h
[31] = test system: Mus musculus; assay: Compound was tested for toxicity by rotarod assay method in mice 4 hours after ip administration of 600 mg/kg; NA=No activity; assay type: organism-based; set-up: dose 600 mg/kg, route intraperitoneal; details: in vivo
[32] = test system: Mus musculus; assay: as §3; assay type: organism-based; details: in vivo; method in brief: as §4
[33] = test system: Mus musculus; assay: Anticonvulsant activity against sc pentylenetetrazole-induced convulsions in mice 30 minutes after ip administration of 300 mg/kg; Active; assay type: functional, organism-based; set-up: dose 300 mg/kg; method in brief: as §2

SMILES | Anticonvulsant activity [3] | Anticonvulsant activity [4] | Anticonvulsant activity [16] | Anticonvulsant activity [24] | Anticonvulsant activity [25] | Toxicity [26] | Toxicity [27] | also measured
Cc1cccc(C)c1NC(=O)c1cccc(N)c1 | inactive | inactive |  |  |  |  |  | Anticonvulsant activity [1]: Active; Anticonvulsant activity [2]: Active; ED50 [5]: 13.5 mg/kg; TD50 [6]: 285 mg/kg; Toxicity [7]: Active; Toxicity [8]: Active; selectivity ratio ([9]; read-out: PI): 21.1
Cc1cccc(NC(=O)c2cccc(N)c2)c1 |  |  |  |  |  |  |  | Anticonvulsant activity [10]: Active; Anticonvulsant activity [11]: Active; Anticonvulsant activity [12]: Active; Anticonvulsant activity [13]: Active; Toxicity [14]: Active; Toxicity [8]: Active
Cc1cccc(NC(=O)c2cccc(N)c2)c1C | inactive | inactive | inactive |  |  |  |  | Anticonvulsant activity [15]: Active; Toxicity [17]: inactive; Toxicity [18]: inactive
Cc1cccc(C(C)C)c1NC(=O)c1cccc(N)c1 | inactive | inactive |  |  |  |  |  | Anticonvulsant activity [15]: Active; Anticonvulsant activity [19]: Active; Toxicity [20]: Not Active; Toxicity [21]: Not Active
Cc1cc(C)cc(NC(=O)c2cccc(N)c2)c1 |  | inactive |  |  |  |  |  | Anticonvulsant activity [22]: Active; Anticonvulsant activity [23]: Active; Anticonvulsant activity [12]: Active; Toxicity [7]: Active
Cc1ccc(NC(=O)c2ccccc2N)cc1C | inactive |  | inactive | inactive | inactive | Not Active | Not Active | 
Cc1ccccc1NC(=O)c1ccccc1N |  |  |  |  |  |  |  | Anticonvulsant activity [22]: Active; Anticonvulsant activity [11]: Active; Anticonvulsant activity [28]: Active; Anticonvulsant activity [29]: inactive; Toxicity [30]: Active; Toxicity [31]: Not Active
Cc1cccc(NC(=O)c2ccccc2N)c1 | inactive |  | inactive | inactive | inactive | Not Active | Not Active | 
Cc1ccc(C)c(NC(=O)c2ccccc2N)c1 | inactive |  | inactive | inactive | inactive | Not Active | Not Active | 
CC(NC(=O)c1ccc(N)cc1)c1ccccc1 (stereo unspecified) |  |  |  |  |  |  |  | TD50 [32]: 170.78 mg/kg; PI [9]: 9.5 and 4.1
Cc1ccc(C)c(NC(=O)c2cccc(N)c2)c1 | inactive |  | inactive | inactive | inactive | Not Active | Not Active | 
Cc1ccc(NC(=O)c2ccccc2N)cc1 | inactive |  | inactive | inactive | inactive | Not Active | Not Active | 
Cc1cccc(C)c1NC(=O)c1ccccc1N |  | inactive |  |  |  |  |  | Anticonvulsant activity [22]: Active; Anticonvulsant activity [11]: Active; Toxicity [30]: Active; Toxicity [31]: Not Active; Anticonvulsant activity [33]: Active
